ChEMBL document CHEMBL1649161, “Pharmacokinetics of EDP-420 after ascending single oral doses in healthy adult volunteers” (Antimicrob Agents Chemother, 2009)
Converted amounts (≈) assume the structure as drawn.

Legend:
[1] = test system: Homo sapiens; assay: Renal clearance in healthy human assessed as cumulative amount excreted in urine at 1200 mg, po administered as single dose measured after 48 hrs; format: ADME, organism-based; settings: in vivo
Method in brief: (§1)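 Healthy adults (6 per dose) received a single fasted oral suspension dose. Urine was collected predose and over 0–2, 2–4, 4–6, 6–8, 8–12, 12–24 and 24–48 h intervals, volumes were recorded, and aliquots were stored at −20°C. Samples were assayed by LC-MS/MS. Ae0-48 is the summed volume × concentration over all intervals; the mean was reported.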

[2] = Tmax in healthy human plasma at 1200 mg, po administered as single dose measured after 120 hrs; format: ADME, organism-based
Method in brief: (§2)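 Fasted healthy adults (n = 6 per group) took one oral suspension dose. Plasma was sampled from predose through 0.25–120 h postdose and measured by validated LC-MS/MS (lower limit 1 ng/ml). Tmax was read directly from observed concentration–time data using actual sampling times and reported as median with range.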

[3] = Apparent volume of distribution in healthy human plasma at 400 mg, po administered as single dose measured after 120 hrs; format: ADME, organism-based
[4] = Tmax in healthy human plasma at 800 mg, po administered as single dose measured after 120 hrs; format: ADME, organism-based; method in brief: as §2
[5] = test system: Homo sapiens; assay: Toxicity in healthy human assessed as changes in physical parameters signs at 100 to 1200 mg, po administered as single dose; format: organism-based; settings: in vivo
[6] = test system: Homo sapiens; assay: Renal clearance in healthy human assessed as cumulative amount excreted in urine at 200 mg, po administered as single dose measured after 48 hrs; format: ADME, organism-based; settings: in vivo; method in brief: as §1
[7] = AUC (0 to infinity) in healthy human plasma at 400 mg, po administered as single dose measured after 120 hrs; format: ADME, organism-based; parameters: dose 400 mg, route oral, time infinity
Method in brief: (§3)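 Healthy adults (6 per dose group) received a single oral suspension after an 8-h fast, with food withheld 4 h. EDTA blood was drawn predose to 120 h. Plasma was protein-precipitated with ACN and assayed by LC-MS/MS (clarithromycin internal standard; range 1–1,000 ng/ml). AUC0-last was computed by linear-up/log-down trapezoid; AUC0-∞ added Clast/λz. Values are noncompartmental means.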

[8] = Cmax in healthy human plasma at 1200 mg, po administered as single dose measured after 120 hrs; format: ADME, organism-based; parameters: dose 1200 mg, route oral
Method in brief: (§4)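 Healthy adults (n = 6 per dose) took a single oral suspension fasted (8 h before, 4 h after). Plasma was sampled from 0.25 to 120 h postdose and quantified by validated LC-MS/MS after acetonitrile precipitation (LLOQ 1 ng/ml). Cmax was read directly from observed concentration–time data; the group mean was reported.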

[9] = Renal clearance in healthy human at 800 mg, po administered as single dose measured after 48 hrs; format: ADME, organism-based, Kidney; settings: in vivo, read-out: CL_renal (converted)
Method in brief: (§5)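 Healthy adults (6 active per dose) got a single oral suspension dose after an 8-h fast, with food withheld 4 h. Urine over 0–48 h in intervals and serial EDTA plasma were assayed by validated LC-MS/MS, with plasma calibration from 1 to 1,000 ng/ml. CLR = Ae0-48 (urine volume × concentration summed) divided by plasma AUC0-48.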

[10] = Elimination rate constant in healthy human plasma at 1200 mg, po administered as single dose measured after 120 hrs; format: ADME, organism-based
[11] = Renal clearance in healthy human assessed as cumulative fraction excreted unchanged in urine at 100 mg, po administered as single dose measured after 48 hrs; format: ADME, organism-based; settings: read-out: Fraction Recovered in urine
Method in brief: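 After a single oral fasted suspension dose in healthy adults (6 per group), urine was collected in intervals to 48 h and measured by LC-MS/MS. fe0-48 = Ae0-48 (summed interval volume × concentration) / dose × 100%; the mean was reported.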

[12] = Elimination rate constant in healthy human plasma at 800 mg, po administered as single dose measured after 120 hrs; format: ADME, organism-based
[13] = test system: Homo sapiens; assay: Renal clearance in healthy human assessed as cumulative amount excreted in urine at 800 mg, po administered as single dose measured after 48 hrs; format: ADME, organism-based; settings: in vivo; method in brief: as §1
[14] = Renal clearance in healthy human at 200 mg, po administered as single dose measured after 48 hrs; format: ADME, organism-based, Kidney; settings: in vivo, read-out: CL_renal (converted); method in brief: as §5
[15] = Elimination rate constant in healthy human plasma at 100 mg, po administered as single dose measured after 120 hrs; format: ADME, organism-based
[16] = test system: Homo sapiens; assay: Toxicity in healthy human assessed as changes in prothrombin time at 100 to 1200 mg, po administered as single dose; format: organism-based; settings: in vivo
Method in brief: (§6)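 Randomized, double-blind, placebo-controlled single ascending dose study with eight subjects per group (6 drug, 2 placebo of microcrystalline cellulose). Subjects were fasted before dosing. Safety labs were done at 120 h, with a full chemistry panel also at 72 and 96 h for the top dose. Final evaluation on day 8–10, with adverse events recorded.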

[17] = Apparent volume of distribution in healthy human plasma at 800 mg, po administered as single dose measured after 120 hrs; format: ADME, organism-based
[18] = test system: Homo sapiens; assay: Toxicity in healthy human assessed as changes in ECG parameters signs at 100 to 1200 mg, po administered as single dose; format: organism-based; settings: in vivo
[19] = Cmax in healthy human plasma at 400 mg, po administered as single dose measured after 120 hrs; format: ADME, organism-based; parameters: dose 400 mg, route oral; method in brief: as §4
[20] = AUC (0 to last) in healthy human plasma at 200 mg, po administered as single dose measured after 120 hrs; format: ADME, organism-based; parameters: dose 200 mg, time 0 - last, route oral; method in brief: as §3
[21] = test system: Homo sapiens; assay: Renal clearance in healthy human assessed as cumulative amount excreted in urine at 100 mg, po administered as single dose measured after 48 hrs; format: ADME, organism-based; settings: in vivo; method in brief: as §1
[22] = Tmax in healthy human plasma at 100 mg, po administered as single dose measured after 120 hrs; format: ADME, organism-based; method in brief: as §2
[23] = Elimination rate constant in healthy human plasma at 200 mg, po administered as single dose measured after 120 hrs; format: ADME, organism-based
[24] = Half life in healthy human plasma at 800 mg, po administered as single dose measured after 120 hrs; format: ADME, organism-based
[25] = Apparent oral clearance in healthy human plasma at 800 mg, po administered as single dose measured after 120 hrs; format: ADME, organism-based
Method in brief: (§7)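 Single oral suspension dose in fasted healthy adults (6 per group). Plasma was collected to 120 h and measured by LC-MS/MS (1–1,000 ng/ml). Apparent oral clearance was dose divided by AUC0-∞ (noncompartmental, linear-up/log-down trapezoid extrapolated with Clast/λz); the mean was reported.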

[26] = test system: Homo sapiens; assay: Toxicity in healthy human assessed as incidence of adverse events at 100 to 1200 mg, po administered as single dose; format: organism-based; settings: in vivo; method in brief: as §6
[27] = Apparent oral clearance in healthy human plasma at 1200 mg, po administered as single dose measured after 120 hrs; format: ADME, organism-based; method in brief: as §7
[28] = test system: Streptococcus pneumoniae; assay: Antimicrobial activity against macrolide-resistant Streptococcus pneumoniae carrying mefA and/or ermB genes; format: functional
[29] = AUC (0 to infinity) in healthy human plasma at 100 mg, po administered as single dose measured after 120 hrs; format: ADME, organism-based; parameters: dose 100 mg, route oral, time infinity; method in brief: as §3
[30] = Cmax in healthy human plasma at 100 mg, po administered as single dose measured after 120 hrs; format: ADME, organism-based; parameters: dose 100 mg, route oral; method in brief: as §4
[31] = Apparent oral clearance in healthy human plasma at 200 mg, po administered as single dose measured after 120 hrs; format: ADME, organism-based; method in brief: as §7
[32] = AUC (0 to last) in healthy human plasma at 800 mg, po administered as single dose measured after 120 hrs; format: ADME, organism-based; parameters: dose 800 mg, route oral, time 0 - last; method in brief: as §3
[33] = AUC (0 to last) in healthy human plasma at 100 mg, po administered as single dose measured after 120 hrs; format: ADME, organism-based; parameters: dose 100 mg, route oral, time 0 - last; method in brief: as §3

## CC[C@H]1OC(=O)[C@H](C)C(=O)[C@H](C)[C@@H](O[C@@H]2O[C@H](C)C[C@H](N(C)C)[C@H]2O)[C@@]2(C)C[C@@H](C)/C(=N\C(C)=O)[C@H](C)[C@@H](OC/C(=N\OCc3ccc(-n4cccn4)nc3)CO2)[C@]1(C)O [MODITHROMYCIN]
[1]
  Amount Recovered in urine: 70.1 mg
[2]
  Tmax: 5 h
[3]
  Vd/F: 635 L
[4]
  Tmax: 4.26 h
[5]
  Activity: Non-toxic
[6]
  Amount Recovered in urine: 24.5 mg
[7]
  AUC(0-inf): 14400 ng·h/mL
[8]
  Cmax: 1080 ng/mL
[9]
  CL renal at 48 h: 57.5 mL/min
[10]
  k el at 120 h: 9.56e-06 s⁻¹
[11]
  dose excreted at 48 h: 8.57%
[12]
  k el at 120 h: 1.09e-05 s⁻¹
[13]
  Amount Recovered in urine: 91.1 mg
[14]
  CL renal at 48 h: 60.3 mL/min
[15]
  k el at 120 h: 1.23e-05 s⁻¹
[16]
  Activity: Non-toxic
[17]
  Vd/F: 601 L
[18]
  Activity: Non-toxic
[19]
  Cmax: 542 ng/mL
[20]
  AUC(0-t) at 120 h: 7650 ng·h/mL
[21]
  Amount Recovered in urine: 8.57 mg
[22]
  Tmax: 1.75 h
[23]
  k el at 120 h: 1.22e-05 s⁻¹
[24]
  half-life: 17.6 h
[25]
  CL/F: 393 mL/min
[26]
  Activity: 16.7%
[27]
  CL/F: 523 mL/min
[28]
  MIC: 0.25 µg/mL (≈ 0.297 µM)
[29]
  AUC(0-inf): 3430 ng·h/mL
[30]
  Cmax: 196 ng/mL
[31]
  CL/F: 432 mL/min
[32]
  AUC(0-t) at 120 h: 33400 ng·h/mL
[33]
  AUC(0-t) at 120 h: 3400 ng·h/mL
